The target in experiment [1] is T1, Neuraminidase (Influenza A virus, UniProt B4URF0). The experiment can be described thus: Inhibition of Influenza A virus (A/duck/Hokkaido/84/2002(H5N3)) neuraminidase after 30 mins by fluorescence analysis.
Experiment [2] is described as follows: Inhibition of Influenza B virus (B/Yamagata/87/2004(Yamagata)) neuraminidase after 30 mins by fluorescence analysis. The procedure, abridged: (§1)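 Virus NA source was mixed with compound in 32.5 mM MES-NaOH pH 6.5 with 4 mM CaCl2 and preincubated 10 min at room temperature. Reaction ran 30 min at room temperature with 100 μM (final) 4-MU-NANA. Fluorescence was read at ex 360/em 460 nm, in triplicate. IC50 came from linear regression of residual activity against log concentration, using concentrations giving 10–90% residual activity.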

Experiment [3] concerns the target T1, Neuraminidase. As to the kind of experiment: Inhibition of Influenza A virus (A/New York/55/2004(H3N2)) neuraminidase after 30 mins by fluorescence analysis.
Experiment [4] has as its target T1, Neuraminidase. The experiment can be described thus: Inhibition of Influenza A virus (A/R(duck/Mongolia/54/01-duck/Mongolia/47/01)([…])) neuraminidase after 30 mins by fluorescence analysis.
The nature of experiment [5]: Inhibition of Influenza B virus (B/Shanghai/361/2002(Yamagata)) neuraminidase after 30 mins by fluorescence analysis. An outline of the steps:
as §1

The target in experiment [6] is T1, Neuraminidase. The experiment can be described thus: Inhibition of Influenza A virus (A/Shiga/1/2002(H1N1)) neuraminidase after 30 mins by fluorescence analysis.
The target in experiment [7] is T1, Neuraminidase. As to the kind of experiment: Inhibition of Influenza A virus (A/Saitama/78/2003(H1N1)) neuraminidase after 30 mins by fluorescence analysis.
Experiment [8] can be described thus: Inhibition of Influenza B virus (B/Shiga/31/2002(Yamagata)) neuraminidase after 30 mins by fluorescence analysis. The procedure, abridged:
as §1

The target of experiment [9] is T1, Neuraminidase. The experiment can be described thus: Inhibition of Influenza A virus (A/Yamagata/3/2002(H1N1)) neuraminidase after 30 mins by fluorescence analysis.
The target of experiment [10] is T1, Neuraminidase. As to the kind of experiment: Inhibition of Influenza A virus (A/Shiga/5/2002(H3N2)) neuraminidase after 30 mins by fluorescence analysis.
Experiment [11] can be described thus: Inhibition of Influenza B virus (B/Ohio/01/2005(Victoria)) neuraminidase after 30 mins by fluorescence analysis. The procedure, abridged: as §1
The target in experiment [12] is T1, Neuraminidase. As to the kind of experiment: Inhibition of Influenza A virus (A/Wisconsin/67/2005(H3N2)) neuraminidase after 30 mins by fluorescence analysis.
In experiment [13] the target is T1, Neuraminidase. The experiment can be described thus: Inhibition of Influenza A virus (A/Aichi/169/2005(H1N1)) neuraminidase after 30 mins by fluorescence analysis.
Experiment [14] addresses T1, Neuraminidase. As to the kind of experiment: Inhibition of Influenza A virus (A/Singapore/1/1957(H2N2)) neuraminidase after 30 mins by fluorescence analysis.
Experiment [15] in a line: Inhibition of Influenza B virus (B/Yamagata/398/2003(Victoria)) neuraminidase after 30 mins by fluorescence analysis. The procedure, abridged: as §1
In experiment [16] the target is T1, Neuraminidase. The experiment can be described thus: Inhibition of Influenza A virus (A/Osaka/56/2004(H3N2)) neuraminidase after 30 mins by fluorescence analysis.
The target of experiment [17] is T1, Neuraminidase. As to the kind of experiment: Inhibition of Influenza A virus (A/California/07/2004(H3N2)) neuraminidase after 30 mins by fluorescence analysis.
Experiment [18] can be described thus: Inhibition of Influenza B virus (B/Shizuoka/58/2004(Yamagata)) neuraminidase after 30 mins by fluorescence analysis. An outline of the steps: as §1

T1 sequence (B4URF0 whole entry): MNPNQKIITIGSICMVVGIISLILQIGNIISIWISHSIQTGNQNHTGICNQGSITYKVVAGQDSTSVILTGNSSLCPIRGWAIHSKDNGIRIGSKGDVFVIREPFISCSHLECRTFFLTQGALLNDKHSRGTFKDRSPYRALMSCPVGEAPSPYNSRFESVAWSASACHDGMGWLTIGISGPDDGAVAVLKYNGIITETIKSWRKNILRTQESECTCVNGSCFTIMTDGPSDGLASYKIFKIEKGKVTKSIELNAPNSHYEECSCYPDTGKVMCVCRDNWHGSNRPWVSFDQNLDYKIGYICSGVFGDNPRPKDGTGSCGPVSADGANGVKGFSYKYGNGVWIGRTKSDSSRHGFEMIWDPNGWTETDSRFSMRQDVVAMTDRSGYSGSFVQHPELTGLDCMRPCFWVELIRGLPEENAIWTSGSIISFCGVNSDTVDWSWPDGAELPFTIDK

With `CCCCCCCC(=O)OC[C@@H](O)[C@@H](OC)[C@@H]1OC(C(=O)O)=C[C@H](NC(=N)N)[C@H]1NC(C)=O` [LANINAMIVIR OCTANOATE], the half-inhibitory concentration (IC50) came to 456 nM at Neuraminidase [1]; 7790 nM in experiment [2]; 136 nM on Neuraminidase [3]; 276 nM at Neuraminidase [4]; 6660 nM in experiment [5]; 733 nM at Neuraminidase [6]. Moreover, the IC50 on Neuraminidase [7] was 940 nM; in experiment [8] it was 10500 nM; against Neuraminidase [9], 709 nM; against Neuraminidase [10] it was 64.2 nM; in experiment [11], 12800 nM; at Neuraminidase [12], 187 nM. Further, the 50% inhibitory concentration (IC50) was found to be 664 nM against Neuraminidase [13]; 128 nM against Neuraminidase [14]; 12400 nM in [15]; 129 nM against Neuraminidase [16]; 135 nM on Neuraminidase [17]; 7530 nM in experiment [18].

The IC50 is the concentration at which inhibition is half-maximal. Read a high IC50 as weaker potency.

The values are drawn from ChEMBL document CHEMBL1629572 (Antimicrob Agents Chemother, 2009).
